Source: PubChem (The Scripps Research Institute Molecular Screening Center)
PLCb3 inh: blocks human PLC-beta3 enzyme activity. AID 720704. inhibition, % at 12.2 µM. Q01970. Purified PLC-beta3, fluorogenic substrate, fluorescence. hit rate 0.18% among 370,000;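 also: 0% = median of compound wells on plate and 100% = full blocker control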
Target sequence (Q01970 whole entry, looked up): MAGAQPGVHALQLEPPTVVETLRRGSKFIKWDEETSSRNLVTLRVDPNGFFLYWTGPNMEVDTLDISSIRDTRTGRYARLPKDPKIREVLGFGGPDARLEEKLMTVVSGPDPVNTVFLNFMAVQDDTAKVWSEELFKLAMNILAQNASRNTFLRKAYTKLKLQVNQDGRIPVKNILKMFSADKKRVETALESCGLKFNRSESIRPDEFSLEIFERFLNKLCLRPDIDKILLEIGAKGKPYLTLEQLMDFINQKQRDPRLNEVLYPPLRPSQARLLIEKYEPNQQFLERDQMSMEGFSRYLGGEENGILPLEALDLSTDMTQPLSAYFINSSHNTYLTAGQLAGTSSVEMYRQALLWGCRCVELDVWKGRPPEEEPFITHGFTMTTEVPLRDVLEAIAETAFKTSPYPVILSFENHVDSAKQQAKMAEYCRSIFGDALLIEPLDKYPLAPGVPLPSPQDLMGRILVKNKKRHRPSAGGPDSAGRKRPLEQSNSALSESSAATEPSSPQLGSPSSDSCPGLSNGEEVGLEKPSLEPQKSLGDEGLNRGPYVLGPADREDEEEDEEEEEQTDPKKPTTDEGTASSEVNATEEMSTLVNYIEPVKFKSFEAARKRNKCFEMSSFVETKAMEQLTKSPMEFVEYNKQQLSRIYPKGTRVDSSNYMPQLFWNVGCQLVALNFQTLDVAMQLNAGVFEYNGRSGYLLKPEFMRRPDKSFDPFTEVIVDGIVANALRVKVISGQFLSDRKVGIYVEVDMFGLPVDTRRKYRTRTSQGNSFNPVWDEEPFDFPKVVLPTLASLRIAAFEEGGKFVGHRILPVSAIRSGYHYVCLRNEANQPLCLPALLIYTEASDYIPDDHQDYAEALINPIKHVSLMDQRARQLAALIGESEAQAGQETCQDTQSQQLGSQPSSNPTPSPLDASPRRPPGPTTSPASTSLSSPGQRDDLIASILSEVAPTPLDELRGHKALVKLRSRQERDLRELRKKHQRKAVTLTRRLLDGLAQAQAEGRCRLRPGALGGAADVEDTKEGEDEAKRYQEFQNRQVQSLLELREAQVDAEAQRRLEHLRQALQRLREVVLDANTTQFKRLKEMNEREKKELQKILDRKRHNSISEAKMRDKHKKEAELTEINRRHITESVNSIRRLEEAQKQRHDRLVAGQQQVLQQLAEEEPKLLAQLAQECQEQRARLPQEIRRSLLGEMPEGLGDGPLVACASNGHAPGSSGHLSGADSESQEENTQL
sPLA2-III inh: Blocks human group III sPLA2 activity. Q9NZ20. QFRET BODIPY PC-A2 liposome hydrolysis, fluorescence. inhibition, % at 12.2 µM. hit rate 0.56% among 370,000. AID 743126;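 active = inhibition above mean plus 3 SD of compounds lying within the high and low control bounds, cut at about 19% in these data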;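 also: 0% = median of test compound wells and 100% = no enzyme DMSO wells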
TbMetRS inhib: Trypanosoma brucei MetRS inhibition; purified T. brucei MetRS, ATP depletion, Kinase-Glo luminescence; inhibition, % at 11.9 µM; hit rate 0.4% among 360,000; AID 624268;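 active = inhibition above a per-plate cutoff of the control wells' mean inhibition plus 3 SD, cut at about 5.5% in these data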;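 also: 0% = DMSO wells median and 100% = median of wells with control inhibitor compound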
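Dosing: 11.9 µM single point; system: parasite MetRS enzyme; technique: luminescence of leftover ATP; times: 15 min enzyme-compound preincubation, 2 h reaction, 10 min detection, 25 °C; replicates: each compound tested once; read-out basis: percent inhibition relative to median high and low control wells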
PLCg1 inh: inhibitors of human phospholipase C gamma1; inhibition, % at 12.2 µM; AID 720700; hit rate 0.84% among 370,000; P19174; purified PLC-gamma1, fluorogenic substrate, fluorescence; in the data active = inhibition above about 9.5%
PLCg1 ctr: counter-screen for PLC-beta3 inhibitors: inhibitors of human PLC-gamma1. shares compounds with PLCg1 inh. purified PLC-gamma1, fluorogenic substrate, fluorescence. inhibition, % at 12.3 µM. hit rate 3.1% among 3,300; in the data active = inhibition above about 9.5%
PLCbeta3 conf: human PLC-beta3 inhibition, confirmation. hit rate 1% among 3,300. purified PLC-beta3, fluorogenic substrate fluorescence. shares compounds with PLCg1 inh. inhibition, % at 12.3 µM
Active calls of the source: *; nt = no result given. Only some compounds are listed: those with a hit (about 1.9% of all), similar ones and a draw of the others. Rule as the data show it, unless noted: active = inhibition above about 11%; inactive = the rest.

SMILES	PLCb3 inh	sPLA2-III inh	TbMetRS inhib	PLCg1 inh	PLCg1 ctr	PLCbeta3 conf
Cc1nc([N+](=O)[O-])c(Br)n1CC(=O)c1ccc(F)cc1	-2	-3	2	8	nt	nt
CCC(C)Nc1nc2c(c(=O)[nH]c(=O)n2C)n1CCCc1ccccc1 (stereo not given)	-4	-1	1	10*	-6	-3
COc1ccc(NC(=O)CCCCCN2C(=O)CCC2=O)cc1Cl	5	-5	0	-1	nt	nt
Cn1cccc1C(=O)N1CCN(S(=O)(=O)c2cccs2)CC1	1	6	nt	-1	nt	nt
CCOC(=O)c1c(CC(C)C)csc1NC(=O)CCl	11*	5	0	6	-3	-6
CC(C)CSc1ncccc1-c1nc2ccccc2[nH]1	-8	0	nt	-2	nt	nt
O=C(CCc1nc(-c2ccccc2F)no1)NCCN1CCOCC1	14*	4	-1	4	-14	3
CCOC(=O)Cc1csc(SCC(=O)Nc2cccc(Cl)c2)n1	3	-14	-1	14*	-11	-4
CCCNC(=O)NC(C(=O)OC)C12CC3CC(CC(C3)C1)C2 (stereo not given)	6	3	-1	11*	0	0
Cc1cc(C)c2c(c1)/C(=N/NS(=O)(=O)c1ccc(Br)cc1)CCC2	2	4	0	3	nt	nt
CC(C)C(C(=O)NCc1ccco1)N(C(=O)CNS(=O)(=O)c1ccccc1)C1CCCC1 (stereo not given)	12*	-15	-1	3	-1	4
CCCCC#CC(CC)NCc1ccc(OC)cc1OC (stereo not given)	5	-8	nt	3	nt	nt
CC(C)OC(=O)[C@@H](Cc1ccccc1)N[C@H](/C=C/c1ccccc1)[C@@H](O)Cc1ccccc1	2	-10	nt	5	nt	nt
COc1ccc(OC)c(-n2c(=O)c3ccccc3c3ccccc3c2=O)c1	1	0	0	1	nt	nt
CCOC(=O)CCC(NC(=O)CCC(=O)NC(CCC(=O)OCC)C(=O)OCC)C(=O)OCC (stereo not given)	1	11	-1	3	nt	nt
CCNC(=S)NNC(=O)CSc1nnc(-c2ccccc2)n1-c1ccc(Cl)cc1	2	14	nt	0	nt	nt
COC(=O)c1ccc(NC(=S)NC2CC3CCC2C3)cc1 (stereo not given)	6	-8	0	9.6*	4	4
O=C(N/C(=C\c1ccccc1)C(=O)N1CCCCCC1)c1ccccc1	0	9	0	9.6*	-3	-1
Clc1cc(Br)ccc1OCCOCCN1CCOCC1	14*	-7	1	13*	-4	0
Cc1ccccc1-c1cc(C(=O)N/N=C/c2cccnc2)c2ccccc2n1	-9	3	3	2	nt	nt
CC(=O)Nc1ccc(C(=O)OCc2ccc(Cl)cc2)cc1	0	-16	0	3	nt	nt
Cc1ccc(SCc2nc3ccccc3[nH]2)cc1	-12	-2	4	-6	nt	nt
COC(=O)c1ccc(CN2CCCC(CNC(=O)Cc3ccc(OC)cc3)C2)cc1 (stereo not given)	-5	9	0	-1	nt	nt
C=CC[C@]12C[C@@]3(O[C@H](c4ccccn4)N=C3C[C@H](c3ccc(OC)cc3)[C@H]1C)N(C1CCN(Cc3ccccc3)CC1)C2=O	-1	3	nt	1	nt	nt
CN(CCC1CCOCC1)C(=O)C1CCC(=O)N(CCc2ccccc2)C1 (stereo not given)	1	6	0	9.7*	0	-51
SMILES	PLCb3 inh	sPLA2-III inh	TbMetRS inhib	PLCg1 inh	PLCg1 ctr	PLCbeta3 conf
N#CCC[C@H]1CC[C@]2(CCCN(Cc3cccc4ccccc34)C2)O1	2	-2	nt	-1	nt	nt
CCCCCC(=O)Nc1ccc(N2CCN(S(C)(=O)=O)CC2)cc1	4	3	0	9.7*	-6	-4
COc1ccc(OCc2ccc(C(=O)O)cc2)cc1	3	8	0	9.9*	-4	-2
CCC(C)[C@@H](C(=O)OC)N(Cc1cn(Cc2ccccc2)nn1)S(=O)(=O)c1ccccc1Br (stereo not given in full)	3	-2	nt	2	nt	nt
CCCCn1nnnc1C(c1ccccc1)N1CCN(c2cccc(C(F)(F)F)n2)CC1 (stereo not given)	-1	-1	-1	10*	-8	-8
Cc1cc[n+](-c2[nH]c(=O)sc2/C=N/N=C(\[O-])c2ccncc2)cc1	3	0	0	11*	2	7
CCOc1cc(/C=N/N=C(N)N)ccc1OCc1ccc(Cl)cc1	4	-17	0	1	nt	nt
CC(C)(C)C(=O)Nc1ccc(Sc2ccc([N+](=O)[O-])cc2)cc1	-2	4	1	9	nt	nt
O=C1CCC[C@H]2Cc3nc4cc5c(cc4cc3C[C@]23CCCN13)OCO5	-4	1	nt	-2	nt	nt
CCOc1ccc(N(CC(=O)NC2CCCC2)C(=O)CCCC(=O)Nc2ccccn2)cc1	15*	13	0	5	1	-6
CS(=O)(=O)N1CCN(c2ccccc2NC(=O)c2ccc([N+](=O)[O-])o2)CC1	2	7	-1	9.9*	3	1
COC(=O)[C@H]1C[C@@]2(c3ccccc3)c3ccccc3N(S(=O)(=O)c3ccccc3)[C@H]2N1	4	7	nt	5	nt	nt
O=C(NC1CC[C@@]23CCCN2C(=O)CCC[C@H]3C1)c1ccccc1 (stereo not given in full)	-2	2	nt	0	nt	nt
O=C(O)c1cccc(Nc2cc(Cl)c3nonc3c2[N+](=O)[O-])c1	3	6	0	13*	-1	2
O=C(CCc1ccccc1)N[C@H]1[C@@H](OC(=O)c2cnccn2)CCC[C@@]12C(=O)N(Cc1ccccc1)c1ccccc12	3	-4	nt	12*	14*	8
O=C(Nc1ccccc1)Nc1cccc(Cl)c1Cl	10	-14	0	16*	-5	-2
COC(=O)c1ccccc1NN=Nc1ccccc1[N+](=O)[O-]	13*	5	0	2	-3	0
C=CC[C@@H](Cc1ccc(F)cc1)C(=O)OC[C@@H]1CCCN1C(=O)[C@H](CC=C)CC(=O)N(CCO)Cc1ccccc1	8	-21	0	10*	-9	-4
COc1ccc(C(=O)Nc2cccc([N+](=O)[O-])c2)cc1Br	11*	5	-1	1	5	0
N#Cc1ccc(C23CC4(C2)[C@H](CN(Cc2ccc(-c5ccccc5)cc2)[C@@H]4c2ccccc2)C3c2ccc(Cl)nc2)cc1 (stereo not given in full)	3	5	0	13*	-10	-15
CCOC(=O)CSc1nc2c(sc3ccccc32)c(=O)n1CCCN1CCOCC1	-2	-3	-1	1	nt	nt
CCOC(=O)c1c(C)[nH]c(C)c1S(=O)(=O)N(C)Cc1ccco1	-3	-2	0	11*	0	-5
